How the values were obtained:
Rattus norvegicus [1] = species: Rattus norvegicus; test: Inhibition of after-hyperpolarization (AHP) in cultured rat sympathetic neurons; format: functional; conditions: Sympathetic neuron
Outline: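 Compounds from 2 mM MeOH stocks, each tested at two to four concentrations on at least three cells. AHP inhibition was obtained by digitally subtracting blocker records from controls, with the peak difference given as % of control AHP at the same time point.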

Rattus norvegicus [2] = species: Rattus norvegicus; test: Equi-effective molar ratio expressed as the ratio of tested compound concentration to that of dequalinium that cause 50% inhibition of the AHP in rat sympathetic neurons; format: functional, Sympathetic neuron

Structure (SMILES) | IC50 (Rattus norvegicus [1]) [nM] | Ratio (Rattus norvegicus [2])
Nc1cc[n+](Cc2ccc(C#Cc3ccc(C[n+]4ccc(N)c5ccccc54)cc3)cc2)c2ccccc12 | 1000 | 1.41
Nc1cc[n+](Cc2ccc(Cc3ccc(C[n+]4ccc(N)c5ccccc54)cc3)cc2)c2ccccc12 | 450 | 0.39
Nc1cc[n+](Cc2ccc3cc(C[n+]4ccc(N)c5ccccc54)ccc3c2)c2ccccc12 | 490 | 0.83
Nc1cc[n+](Cc2ccc(CCCCc3ccc(C[n+]4ccc(N)c5ccccc54)cc3)cc2)c2ccccc12 | 370 | 0.44
Nc1cc[n+](Cc2ccc(-c3ccc(C[n+]4ccc(N)c5ccccc54)cc3)cc2)c2ccccc12 | 380 | 0.4
Nc1cc[n+](Cc2ccc(CCc3ccc(C[n+]4ccc(N)c5ccccc54)cc3)cc2)c2ccccc12 | 410 | 0.71
Cc1cc(N)c2ccccc2[n+]1CCCCCCCCCC[n+]1c(C)cc(N)c2ccccc21.[Cl-].[Cl-] [DEQUALINIUM CHLORIDE] | 650 | 1
Nc1cc[n+](Cc2ccc(/C=C/c3ccc(C[n+]4ccc(N)c5ccccc54)cc3)cc2)c2ccccc12 | 940 | 1.46
Nc1cc[n+](Cc2ccc(C[n+]3ccc(N)c4ccccc43)cc2)c2ccccc12 | 2800 | 3.7
Nc1cc[n+](Cc2ccc(-c3ccc(-c4ccc(C[n+]5ccc(N)c6ccccc65)cc4)cc3)cc2)c2ccccc12 | 1900 | 2.3

Further compounds by falling IC50 (Rattus norvegicus [1]), results first:

IC50 (Rattus norvegicus [1]) [nM] | Structure (SMILES) | Ratio (Rattus norvegicus [2])
360 | Nc1cc[n+](Cc2ccc(-c3cccc(-c4ccc(C[n+]5ccc(N)c6ccccc65)cc4)n3)cc2)c2ccccc12 | 0.59
310 | Nc1cc[n+](Cc2ccc3c(c2)Cc2cc(C[n+]4ccc(N)c5ccccc54)ccc2-3)c2ccccc12 | 0.33
290 | Nc1cc[n+](Cc2cccc(-c3cccc(C[n+]4ccc(N)c5ccccc54)c3)c2)c2ccccc12 | 0.55
200 | Nc1cc[n+](Cc2ccc(CCCc3ccc(C[n+]4ccc(N)c5ccccc54)cc3)cc2)c2ccccc12 | 0.31
200 | Nc1cc[n+](Cc2ccc3ccc4ccc(C[n+]5ccc(N)c6ccccc65)cc4c3c2)c2ccccc12 | 0.33
190 | Nc1cc[n+](Cc2ccc(/C=C\c3ccc(C[n+]4ccc(N)c5ccccc54)cc3)cc2)c2ccccc12 | 0.24

From ChEMBL document CHEMBL1129450, “Synthesis, molecular modeling, and K+ channel-blocking activity of dequalinium analogues having semirigid linkers” (J Med Chem, 1996)
